Measured values as given in ChEMBL document CHEMBL3102858, “Anti-hepatitis C virus dinorditerpenes from the roots of Flueggea virosa” (J Nat Prod, 2014).

Legend:
[1] = test system: Hepatitis C virus; assay: Antiviral activity against HCV expressing JC1-Luc2A infected in Huh7.5 cells assessed as inhibition of viral infection after 72 hrs by luciferase reporter gene assay; type: functional, organism-based, Hepacivirus hominis; conditions: Huh7.5, 72 h
Summary of the method: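 Huh7.5 cells were preseeded at 1 × 10^4 cells/well for 24 h, then exposed to JC1-Luc2A reporter HCV (0.1 MOI) for 4 h. The inoculum was removed and the cells washed three times. Fresh medium with compounds was added. After 72 h, luciferase activity was read in cell lysates (Bright-Glo). EC50 is the concentration inhibiting HCVcc infection by 50%.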

[2] = Therapeutic index, ratio of IC50 for human Huh7.5 cells to EC50 for HCV; type: cell-based, Huh-7; conditions: read-out: Ratio IC50/EC50
Summary of the method: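 TI was calculated as IC50/EC50. IC50 came from the 72 h Huh7.5 viability assay and EC50 from the 72 h JC1-Luc2A HCVcc luciferase infection assay.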

[3] = Cytotoxicity against human Huh7.5 cells after 72 hrs; type: cell-based; conditions: Huh-7, 72 h
Summary of the method: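 Huh7.5 cells, derived from human hepatoma Huh7, were grown in DMEM with 10% heat-inactivated FBS and 1% nonessential amino acids. They were preseeded at 1 × 10^4 cells/well for 24 h, then given serial compound concentrations. Viable cells were measured after 72 h with the CellTiter 96 Aqueous One Solution kit. IC50 is the concentration inhibiting cell growth by 50%.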

Compound | EC50 [1] | selectivity ratio [2] | IC50 [3]
Cc1cc2c(cc1O)[C@]1(C)CC[C@H](O)C(C)(C)[C@H]1C=C2 | 5.6 µM | 9.8 | 54.9 µM
Cc1cc2c(cc1O)[C@]1(C)CC[C@H](O)C(C)(C)[C@H]1CC2 | 12 µM | 4.5 | 54.3 µM
C=C[C@]1(C)C=C2CC[C@H]3C(C)(C)[C@H](O)CC[C@]3(C)[C@H]2C[C@@H]1O | 52.7 µM | 3.2 | 167 µM
COc1cc2c(cc1C)C=C[C@@H]1C(C)(C)[C@H](O)CC[C@@]21C | 24.9 µM | 2.8 | 70 µM
COc1cc2c(cc1CO)C=C[C@@H]1C(C)(C)[C@H](O)CC[C@@]21C | 27.4 µM | 4.6 | 125 µM
COc1cc2c(cc1CO)C=C[C@@H]1C(C)(C)[C@@H](O)CC[C@@]21C | 30.5 µM | 4.9 | 151 µM
Cc1cc2c(cc1O)[C@]1(C)CCC(=O)C(C)(C)[C@H]1C=C2 | 25.5 µM | 3.4 | 86.5 µM
COc1cc2c(cc1C)C=C[C@@H]1C(C)(C)C(=O)CC[C@@]21C | 47.3 µM | 1.7 | 81.8 µM
Cc1cc2c(cc1O)[C@]1(C)CCC(=O)C(C)(C)[C@H]1[C@H](O)C2 | 52.8 µM | 5.5 | 292 µM
COc1cc2c(cc1C)[C@H]1C[C@@H]3C(C)(C)[C@H](O)CC[C@@]23CO1 | 7.5 µM | 55.9 | 419 µM
COc1cc2c(cc1C)CC[C@@H]1C(C)(C)[C@@]3(O)CC[C@@]21CO3 | 6.6 µM | 45 | 297 µM
C=CCc1ccc(O)c(-c2ccc(O)c(CC=C)c2)c1 [HONOKIOL] | 9.4 µM | 6.2 | 
C=Cc1c(C)c(O)cc2c1CC[C@@H]1C(C)(C)[C@H](O)CC[C@@]21C [SPRUCEANOL] | 5 µM | 10.5 | 52.4 µM
